Active and inactive are the calls of the source. The calls are words filed in the database; no cut-off is given here.

The target in the first experiment is T1, Peroxisome proliferator-activated receptor gamma (Homo sapiens) (UniProt P37231).
T1 sequence (whole entry): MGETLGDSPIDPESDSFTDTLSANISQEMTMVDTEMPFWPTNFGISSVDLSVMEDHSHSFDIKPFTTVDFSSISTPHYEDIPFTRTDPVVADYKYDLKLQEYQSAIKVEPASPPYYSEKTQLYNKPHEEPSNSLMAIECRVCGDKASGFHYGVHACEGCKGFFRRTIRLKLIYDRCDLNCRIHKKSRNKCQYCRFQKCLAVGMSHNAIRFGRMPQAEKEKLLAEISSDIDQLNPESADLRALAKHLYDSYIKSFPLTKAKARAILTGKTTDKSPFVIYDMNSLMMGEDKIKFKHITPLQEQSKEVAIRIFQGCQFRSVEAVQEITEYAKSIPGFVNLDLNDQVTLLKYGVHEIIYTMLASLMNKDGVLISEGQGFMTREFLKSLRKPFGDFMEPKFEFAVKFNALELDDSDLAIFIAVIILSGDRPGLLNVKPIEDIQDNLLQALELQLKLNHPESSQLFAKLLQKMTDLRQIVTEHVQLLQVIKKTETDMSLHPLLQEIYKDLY
The experiment can be described thus: Agonist activity at PPARgamma (unknown origin) transfected in HEK293 cells at 10 uM by luciferase reporter gene assay. The format is cell-based. The method in brief: (§1)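 Luciferase PPAR reporter assay in transfected HEK293 cells, run following a previously reported protocol. Each receptor was tested alongside a subtype-selective reference agonist as control: PPARα at 10 µM, PPARδ at 100 nM and PPARγ at 10 µM.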
As to `CC(C)(Oc1ccc(C(=O)c2ccc(Cl)cc2)cc1)C(=O)O`, the result was Active.

As for `CCCCC/C=C/C=C1/C(=O)C=C[C@@H]1CCCCC(=O)O`, the outcome was Active.

Consider `CCCCC[C@H](O)/C=C/[C@H]1C(=O)C[C@H](O)[C@@H]1C/C=C\CCCC(=O)O`, for which the outcome was Active.

Regarding `CC1(COc2ccc(CC3SC(=O)NC3=O)cc2)CCCCC1` (stereo not given), the outcome was Active.

For the next experiment, the target named is T2, Peroxisome proliferator-activated receptor alpha (Homo sapiens) (UniProt Q07869).
T2 sequence (whole entry): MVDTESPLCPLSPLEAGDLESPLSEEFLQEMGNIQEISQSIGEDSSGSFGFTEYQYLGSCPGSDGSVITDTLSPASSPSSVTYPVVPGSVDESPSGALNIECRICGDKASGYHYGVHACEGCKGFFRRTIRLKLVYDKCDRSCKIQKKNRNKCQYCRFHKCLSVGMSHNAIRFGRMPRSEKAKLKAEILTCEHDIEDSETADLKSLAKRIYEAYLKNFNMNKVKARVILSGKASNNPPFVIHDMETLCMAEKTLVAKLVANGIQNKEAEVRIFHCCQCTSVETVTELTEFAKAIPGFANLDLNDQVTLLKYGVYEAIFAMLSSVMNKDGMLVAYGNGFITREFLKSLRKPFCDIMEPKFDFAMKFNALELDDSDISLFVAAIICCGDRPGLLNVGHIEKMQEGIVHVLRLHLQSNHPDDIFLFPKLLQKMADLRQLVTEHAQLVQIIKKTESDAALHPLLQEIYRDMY
Nature of the experiment: Agonist activity at PPARalpha (unknown origin) transfected in HEK293 cells at 10 uM by luciferase reporter gene assay. The format is cell-based. The method in brief: as §1
For `CCCCC[C@H](O)/C=C/[C@H]1C(=O)C[C@H](O)[C@@H]1CCCCC(=O)O`, the outcome was Active.

As for `CCCCC[C@@H](O)/C=C/[C@H]1C(=O)C[C@H](O)[C@@H]1CCCCC(=O)O`, the outcome was Active.

For the compound `CC(C)(Oc1ccc(C(=O)c2ccc(Cl)cc2)cc1)C(=O)O`, the outcome was Active.

As to `CCCCC/C=C/C=C1/C(=O)C=C[C@@H]1CCCCC(=O)O`, the outcome was Active.

On to `CCCCC[C@H](O)/C=C/[C@H]1C(=O)C[C@H](O)[C@@H]1C/C=C\CCCC(=O)O`, for which the result was Active.

As to `CC1(COc2ccc(CC3SC(=O)NC3=O)cc2)CCCCC1` (stereo not given), the result was Active.

Another experiment has as its target T2, Peroxisome proliferator-activated receptor alpha (Homo sapiens). Nature of the experiment: Agonist activity at PPARalpha (unknown origin) transfected in HEK293 cells at 1 to 30 uM by luciferase reporter gene assay. The format is cell-based.
Consider `CCCCC[C@H](O)/C=C/[C@H]1C(=O)C[C@H](O)[C@@H]1CCCCC(=O)O`, for which the outcome was Active.

As to `CCCCC[C@@H](O)/C=C/[C@H]1C(=O)C[C@H](O)[C@@H]1CCCCC(=O)O`, the outcome was Active.

`CCCCC[C@H](O)/C=C/[C@H]1C(=O)C[C@H](O)[C@@H]1C/C=C\CCCC(=O)O`: the outcome was Active.

For the next experiment, the target named is T1, Peroxisome proliferator-activated receptor gamma (Homo sapiens). Nature of the experiment: Agonist activity at PPARgamma (unknown origin) transfected in HEK293 cells at 1 to 30 uM by luciferase reporter gene assay. The experiment is classed as cell-based.
Consider `CCCCC[C@H](O)/C=C/[C@H]1C(=O)C[C@H](O)[C@@H]1CCCCC(=O)O`, for which the result was Active.

For the compound `CCCCC[C@@H](O)/C=C/[C@H]1C(=O)C[C@H](O)[C@@H]1CCCCC(=O)O`, the result was Active.

Turning to `CCCCC[C@H](O)/C=C/[C@H]1C(=O)C[C@H](O)[C@@H]1C/C=C\CCCC(=O)O`, the result was Active.

For a further experiment, the target named is T3, Peroxisome proliferator-activated receptor delta (Homo sapiens) (UniProt Q03181).
T3 sequence (whole entry): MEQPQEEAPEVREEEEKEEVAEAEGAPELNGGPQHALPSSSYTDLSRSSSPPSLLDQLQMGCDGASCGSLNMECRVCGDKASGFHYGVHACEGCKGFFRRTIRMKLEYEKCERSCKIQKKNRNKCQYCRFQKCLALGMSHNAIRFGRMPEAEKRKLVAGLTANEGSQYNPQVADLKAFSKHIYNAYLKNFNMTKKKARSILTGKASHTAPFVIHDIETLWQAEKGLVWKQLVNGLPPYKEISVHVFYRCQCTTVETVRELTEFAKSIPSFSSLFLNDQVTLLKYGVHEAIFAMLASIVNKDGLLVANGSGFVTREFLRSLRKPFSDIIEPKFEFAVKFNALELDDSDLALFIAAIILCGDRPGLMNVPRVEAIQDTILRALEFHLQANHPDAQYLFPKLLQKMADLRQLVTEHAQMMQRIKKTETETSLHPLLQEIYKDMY
Nature of the experiment: Agonist activity at PPARdelta (unknown origin) transfected in HEK293 cells at 10 uM by luciferase reporter gene assay. The experiment is classed as cell-based.
On to `CC(C)(Oc1ccc(C(=O)c2ccc(Cl)cc2)cc1)C(=O)O`, for which the outcome was Active.

On to `CCCCC/C=C/C=C1/C(=O)C=C[C@@H]1CCCCC(=O)O`, for which the result was Active.

Take `CCCCC[C@H](O)/C=C/[C@H]1C(=O)C[C@H](O)[C@@H]1C/C=C\CCCC(=O)O`: the result was Active.

`CC1(COc2ccc(CC3SC(=O)NC3=O)cc2)CCCCC1` (stereo not given): the result was Active.

These data come from ChEMBL document CHEMBL2380245, “Synthesis and evaluation of 2,3-dinorprostaglandins: Dinor-PGD1 and 13-epi-dinor-PGD1 are peroxisome proliferator-activated receptor α/γ dual agonists” (Bioorg Med Chem Lett, 2013).
